Test results reported in ChEMBL document CHEMBL1955770, “Inhibition of S/G2 phase CDK4 reduces mitotic fidelity” (J Biol Chem, 2006).

Columns and labels:
[1] = target: AP2-associated protein kinase 1 (Homo sapiens) (UniProt Q2M2I8); experiment: Inhibition of AAK1 at 1 uM
[2] = target: Tyrosine-protein kinase ABL1 (Homo sapiens) (UniProt P00519); experiment: Inhibition of ABL1 at 1 uM
[3] = target: RAC-alpha serine/threonine-protein kinase (Homo sapiens) (UniProt P31749); experiment: Inhibition of AKT1 at 1 uM
Summary of the method: (§1)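 Competition binding screen across a kinase panel with compound at 1 μM. Read-out is % competition. Kinases not hit at this concentration were scored '<50'. No Kd was determined for hits.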

[4] = target: BMP-2-inducible protein kinase (Homo sapiens) (UniProt Q9NSY1); experiment: Inhibition of BIKE at 1 uM; summary of the method: as §1
[5] = target: Calcium/calmodulin-dependent protein kinase type II subunit gamma (Homo sapiens) (UniProt Q13555); experiment: Inhibition of CAMK2G at 1 uM
Summary of the method: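 Competition binding screen against a kinase panel, compound tested at a single concentration of 1 μM. Read-out is % competition, where higher scores mark stronger hits. Kinases not hit in the primary screen are reported as '<50'. No Kd values were determined.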

[6] = target: Dual specificity protein kinase CLK2 (Homo sapiens) (UniProt P49760); experiment: Inhibition of CLK2 at 1 uM
[7] = target: Casein kinase I isoform gamma-2 (Homo sapiens) (UniProt P78368); experiment: Inhibition of CSNK1G2 at 1 uM
[8] = target: Death-associated protein kinase 2 (Homo sapiens) (UniProt Q9UIK4); experiment: Inhibition of DAPK2 at 1 uM
[9] = target: Myotonin-protein kinase (Homo sapiens) (UniProt Q09013); experiment: Inhibition of DMPK at 1 uM
[10] = target: Ephrin type-A receptor 2 (Homo sapiens) (UniProt P29317); experiment: Inhibition of EPHA2 at 1 uM
[11] = target: Ephrin type-A receptor 3 (Homo sapiens) (UniProt P29320); experiment: Inhibition of EPHA3 at 1 uM
[12] = target: Ephrin type-A receptor 8 (Homo sapiens) (UniProt P29322); experiment: Inhibition of EPHA8 at 1 uM
[13] = target: Ephrin type-B receptor 1 (Homo sapiens) (UniProt P54762); experiment: Inhibition of EPHB1 at 1 uM
[14] = target: Ephrin type-B receptor 4 (Homo sapiens) (UniProt P54760); experiment: Inhibition of EPHB4 at 1 uM
[15] = target: Tyrosine-protein kinase Fer (Homo sapiens) (UniProt P16591); experiment: Inhibition of FER at 1 uM
[16] = target: Fibroblast growth factor receptor 1 (Homo sapiens) (UniProt P11362); experiment: Inhibition of FGFR1 at 1 uM
[17] = target: Fibroblast growth factor receptor 2 (Homo sapiens) (UniProt P21802); experiment: Inhibition of FGFR2 at 1 uM
[18] = target: Receptor-type tyrosine-protein kinase FLT3 (Homo sapiens) (UniProt P36888); experiment: Inhibition of FLT3 at 1 uM
[19] = target: Vascular endothelial growth factor receptor 3 (Homo sapiens) (UniProt P35916); experiment: Inhibition of FLT4 at 1 uM
[20] = target: Tyrosine-protein kinase FRK (Homo sapiens) (UniProt P42685); experiment: Inhibition of FRK at 1 uM
[21] = target: Tyrosine-protein kinase Fyn (Homo sapiens) (UniProt P06241); experiment: Inhibition of FYN at 1 uM
[22] = target: Tyrosine-protein kinase HCK (Homo sapiens) (UniProt P08631); experiment: Inhibition of HCK at 1 uM
[23] = target: Mitogen-activated protein kinase 10 (Homo sapiens) (UniProt P53779); experiment: Inhibition of JNK3 at 1 uM
[24] = target: Tyrosine-protein kinase Lck (Homo sapiens, UniProt P06239); experiment: Inhibition of LCK at 1 uM
[25] = target: Leukocyte tyrosine kinase receptor (Homo sapiens) (UniProt P29376); experiment: Inhibition of LTK at 1 uM
[26] = target: Serine/threonine-protein kinase MARK2 (Homo sapiens) (UniProt Q7KZI7); experiment: Inhibition of MARK2 at 1 uM
[27] = target: Serine/threonine-protein kinase PAK 3 (Homo sapiens) (UniProt O75914); experiment: Inhibition of PAK3 at 1 uM
[28] = target: Serine/threonine-protein kinase PAK 4 (Homo sapiens) (UniProt O96013); experiment: Inhibition of PAK4 at 1 uM
[29] = target: Serine/threonine-protein kinase PAK 5 (Homo sapiens) (UniProt Q9P286); experiment: Inhibition of PAK7/PAK5 at 1 uM
[30] = target: Cyclin-dependent kinase 16 (Homo sapiens) (UniProt Q00536); experiment: Inhibition of PCTK1 at 1 uM
[31] = target: Platelet-derived growth factor receptor alpha (Homo sapiens) (UniProt P16234); experiment: Inhibition of PDGFRA at 1 uM
[32] = target: 3-phosphoinositide-dependent protein kinase 1 (Homo sapiens) (UniProt O15530); experiment: Inhibition of PDPK1 at 1 uM
[33] = target: Phosphorylase b kinase gamma catalytic chain, liver/testis isoform (Homo sapiens) (UniProt P15735); experiment: Inhibition of PHKG2 at 1 uM
[34] = target: Serine/threonine-protein kinase pim-2 (Homo sapiens) (UniProt Q9P1W9); experiment: Inhibition of PIM2 at 1 uM
[35] = target: Protein-tyrosine kinase 2-beta (Homo sapiens) (UniProt Q14289); experiment: Inhibition of PTK2B at 1 uM
[36] = target: Protein-tyrosine kinase 6 (Homo sapiens) (UniProt Q13882); experiment: Inhibition of PTK6 at 1 uM
[37] = target: Serine/threonine-protein kinase 10 (Homo sapiens) (UniProt O94804); experiment: Inhibition of STK10 at 1 uM
[38] = target: Serine/threonine-protein kinase STK11 (Homo sapiens) (UniProt Q15831); experiment: Inhibition of STK11 at 1 uM
[39] = target: Serine/threonine-protein kinase 16 (Homo sapiens) (UniProt O75716); experiment: Inhibition of STK16 at 1 uM
[40] = target: Angiopoietin-1 receptor (Homo sapiens) (UniProt Q02763); experiment: Inhibition of TIE2 at 1 uM
[41] = target: TRAF2 and NCK-interacting protein kinase (Homo sapiens) (UniProt Q9UKE5); experiment: Inhibition of TNIK at 1 uM
HCT-116 = experiment: Cell cycle arrest in Rb-competent human HCT116 cells assessed as reduction in S phase after 24 hrs using BrdUrd staining by FACS analysis; type: functional, cell-based; conditions: HCT-116, 24 h
Summary of the method: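 Asynchronous HCT-116 cells treated 24 h with increasing inhibitor doses, then given a 30-min BrdUrd pulse before harvest. Percentage of BrdUrd-positive cells measured by FACS; IC50 taken as the dose reducing S phase to 50% of control.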

[42] = target: cAMP-dependent protein kinase catalytic subunit alpha (Homo sapiens) (UniProt P17612); experiment: Inhibition of PKA catalytic subunit alpha at 1 uM

TRAF2 and NCK-interacting protein kinase (Homo sapiens), sequence (Q9UKE5 whole entry, looked up): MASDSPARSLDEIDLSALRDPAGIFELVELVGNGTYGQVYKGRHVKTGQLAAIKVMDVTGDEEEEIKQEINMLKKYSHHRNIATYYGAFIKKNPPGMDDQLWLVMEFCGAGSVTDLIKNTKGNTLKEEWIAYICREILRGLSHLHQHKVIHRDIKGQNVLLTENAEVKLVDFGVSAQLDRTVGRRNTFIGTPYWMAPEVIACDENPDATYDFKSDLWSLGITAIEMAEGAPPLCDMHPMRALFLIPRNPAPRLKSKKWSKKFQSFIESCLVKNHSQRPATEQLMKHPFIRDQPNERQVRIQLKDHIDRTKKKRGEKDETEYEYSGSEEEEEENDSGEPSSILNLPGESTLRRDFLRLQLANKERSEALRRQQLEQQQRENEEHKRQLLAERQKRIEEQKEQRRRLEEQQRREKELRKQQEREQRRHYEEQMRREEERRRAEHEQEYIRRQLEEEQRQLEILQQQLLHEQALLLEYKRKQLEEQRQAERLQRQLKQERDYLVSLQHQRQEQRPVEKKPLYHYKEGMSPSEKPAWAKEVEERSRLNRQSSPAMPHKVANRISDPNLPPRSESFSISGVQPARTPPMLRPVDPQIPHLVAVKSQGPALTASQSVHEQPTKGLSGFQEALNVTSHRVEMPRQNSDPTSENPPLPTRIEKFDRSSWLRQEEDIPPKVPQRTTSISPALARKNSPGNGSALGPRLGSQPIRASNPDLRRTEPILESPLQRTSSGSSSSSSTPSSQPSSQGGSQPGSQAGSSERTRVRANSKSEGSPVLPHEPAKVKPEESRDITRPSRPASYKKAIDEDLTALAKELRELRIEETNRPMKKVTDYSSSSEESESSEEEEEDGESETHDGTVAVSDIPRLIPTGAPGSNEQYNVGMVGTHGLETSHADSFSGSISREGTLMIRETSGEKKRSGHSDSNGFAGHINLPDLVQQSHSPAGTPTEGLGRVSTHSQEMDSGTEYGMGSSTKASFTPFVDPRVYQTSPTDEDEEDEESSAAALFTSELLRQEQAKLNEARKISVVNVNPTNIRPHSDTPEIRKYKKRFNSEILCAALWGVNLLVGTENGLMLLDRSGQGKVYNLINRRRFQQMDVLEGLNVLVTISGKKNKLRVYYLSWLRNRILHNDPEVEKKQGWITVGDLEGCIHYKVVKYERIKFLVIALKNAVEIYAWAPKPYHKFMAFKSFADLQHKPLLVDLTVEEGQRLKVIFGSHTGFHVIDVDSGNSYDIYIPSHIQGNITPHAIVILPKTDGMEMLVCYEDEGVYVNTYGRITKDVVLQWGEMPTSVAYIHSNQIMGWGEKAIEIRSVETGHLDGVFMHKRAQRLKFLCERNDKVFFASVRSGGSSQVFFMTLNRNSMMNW
Ephrin type-A receptor 8 (Homo sapiens), sequence (P29322 whole entry): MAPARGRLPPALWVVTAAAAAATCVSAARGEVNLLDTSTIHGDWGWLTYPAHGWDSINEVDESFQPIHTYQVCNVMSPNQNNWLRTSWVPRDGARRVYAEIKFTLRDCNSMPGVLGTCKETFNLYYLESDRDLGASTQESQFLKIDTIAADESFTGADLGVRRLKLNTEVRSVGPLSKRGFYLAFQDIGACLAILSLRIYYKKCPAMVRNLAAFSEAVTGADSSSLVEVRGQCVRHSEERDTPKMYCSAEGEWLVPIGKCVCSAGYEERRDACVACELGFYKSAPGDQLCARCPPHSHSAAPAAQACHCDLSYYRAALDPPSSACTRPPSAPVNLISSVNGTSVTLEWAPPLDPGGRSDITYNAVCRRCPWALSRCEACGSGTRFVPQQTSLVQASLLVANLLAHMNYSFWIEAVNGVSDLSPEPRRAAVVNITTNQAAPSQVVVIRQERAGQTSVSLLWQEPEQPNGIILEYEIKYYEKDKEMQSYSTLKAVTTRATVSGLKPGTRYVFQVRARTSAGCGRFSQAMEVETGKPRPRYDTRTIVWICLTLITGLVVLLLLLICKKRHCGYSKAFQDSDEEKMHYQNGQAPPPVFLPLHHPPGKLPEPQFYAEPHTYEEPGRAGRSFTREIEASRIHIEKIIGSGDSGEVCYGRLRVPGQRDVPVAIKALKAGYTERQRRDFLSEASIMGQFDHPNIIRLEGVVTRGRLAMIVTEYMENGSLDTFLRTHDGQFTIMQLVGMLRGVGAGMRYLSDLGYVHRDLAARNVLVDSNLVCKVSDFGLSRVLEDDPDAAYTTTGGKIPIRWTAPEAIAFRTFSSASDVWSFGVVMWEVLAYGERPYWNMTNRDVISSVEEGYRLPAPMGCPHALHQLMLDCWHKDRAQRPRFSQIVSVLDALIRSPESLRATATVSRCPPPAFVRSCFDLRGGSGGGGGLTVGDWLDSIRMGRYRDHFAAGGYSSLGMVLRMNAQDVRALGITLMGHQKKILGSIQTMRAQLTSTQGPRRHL
Dual specificity protein kinase CLK2 (Homo sapiens), sequence (P49760 whole entry, looked up, canonical isoform): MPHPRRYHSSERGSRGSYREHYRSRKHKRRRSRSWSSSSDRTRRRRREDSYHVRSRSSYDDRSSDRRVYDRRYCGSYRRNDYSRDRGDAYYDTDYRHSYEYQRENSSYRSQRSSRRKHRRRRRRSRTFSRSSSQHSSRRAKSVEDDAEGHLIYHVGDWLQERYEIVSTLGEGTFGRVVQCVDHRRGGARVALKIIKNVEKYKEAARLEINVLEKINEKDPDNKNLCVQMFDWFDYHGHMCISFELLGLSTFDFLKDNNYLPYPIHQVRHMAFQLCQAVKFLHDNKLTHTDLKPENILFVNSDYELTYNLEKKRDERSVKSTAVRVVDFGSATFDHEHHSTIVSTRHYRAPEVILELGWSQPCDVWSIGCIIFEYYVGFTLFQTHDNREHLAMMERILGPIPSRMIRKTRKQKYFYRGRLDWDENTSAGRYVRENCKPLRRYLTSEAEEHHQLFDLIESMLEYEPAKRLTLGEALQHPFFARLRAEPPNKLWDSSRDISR
Angiopoietin-1 receptor (Homo sapiens), sequence (Q02763 whole entry): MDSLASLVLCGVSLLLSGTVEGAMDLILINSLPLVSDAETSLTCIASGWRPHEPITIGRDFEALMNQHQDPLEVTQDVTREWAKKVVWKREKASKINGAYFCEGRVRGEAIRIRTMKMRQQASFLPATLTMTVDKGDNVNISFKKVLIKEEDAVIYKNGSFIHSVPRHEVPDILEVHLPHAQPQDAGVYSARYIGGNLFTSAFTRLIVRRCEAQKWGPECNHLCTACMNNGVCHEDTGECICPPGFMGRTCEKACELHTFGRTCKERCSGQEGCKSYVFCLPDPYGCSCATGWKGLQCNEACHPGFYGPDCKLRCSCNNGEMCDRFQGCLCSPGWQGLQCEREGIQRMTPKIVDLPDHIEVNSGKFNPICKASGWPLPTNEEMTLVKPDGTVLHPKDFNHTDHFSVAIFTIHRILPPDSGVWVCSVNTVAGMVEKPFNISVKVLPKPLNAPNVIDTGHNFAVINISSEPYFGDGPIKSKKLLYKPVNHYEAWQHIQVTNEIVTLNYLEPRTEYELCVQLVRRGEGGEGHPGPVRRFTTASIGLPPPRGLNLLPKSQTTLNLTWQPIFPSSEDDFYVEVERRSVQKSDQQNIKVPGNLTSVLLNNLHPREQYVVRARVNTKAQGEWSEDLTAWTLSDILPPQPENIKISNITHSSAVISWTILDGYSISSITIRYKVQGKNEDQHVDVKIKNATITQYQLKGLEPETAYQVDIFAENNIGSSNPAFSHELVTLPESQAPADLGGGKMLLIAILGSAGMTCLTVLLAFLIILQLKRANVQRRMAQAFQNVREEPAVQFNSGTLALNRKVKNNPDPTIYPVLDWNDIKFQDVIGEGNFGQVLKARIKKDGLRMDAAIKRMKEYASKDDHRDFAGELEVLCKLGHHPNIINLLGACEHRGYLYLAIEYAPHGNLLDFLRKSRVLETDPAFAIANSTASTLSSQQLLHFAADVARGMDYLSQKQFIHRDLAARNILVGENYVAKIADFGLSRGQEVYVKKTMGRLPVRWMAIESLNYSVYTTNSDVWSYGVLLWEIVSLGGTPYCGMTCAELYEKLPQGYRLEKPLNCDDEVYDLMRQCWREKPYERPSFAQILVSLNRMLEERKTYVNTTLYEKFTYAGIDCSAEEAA
Death-associated protein kinase 2 (Homo sapiens), sequence (Q9UIK4 whole entry, looked up): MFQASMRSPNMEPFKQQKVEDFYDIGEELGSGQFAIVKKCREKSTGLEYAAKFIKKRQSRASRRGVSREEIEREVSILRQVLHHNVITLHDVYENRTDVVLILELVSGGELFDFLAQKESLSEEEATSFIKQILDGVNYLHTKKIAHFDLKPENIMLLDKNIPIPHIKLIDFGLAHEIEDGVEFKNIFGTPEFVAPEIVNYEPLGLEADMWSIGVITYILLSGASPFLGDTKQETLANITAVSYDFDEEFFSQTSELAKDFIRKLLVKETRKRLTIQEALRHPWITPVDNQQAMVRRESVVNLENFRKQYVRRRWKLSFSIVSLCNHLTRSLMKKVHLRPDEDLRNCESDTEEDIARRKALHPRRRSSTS
Protein-tyrosine kinase 6 (Homo sapiens), sequence (Q13882 whole entry, looked up): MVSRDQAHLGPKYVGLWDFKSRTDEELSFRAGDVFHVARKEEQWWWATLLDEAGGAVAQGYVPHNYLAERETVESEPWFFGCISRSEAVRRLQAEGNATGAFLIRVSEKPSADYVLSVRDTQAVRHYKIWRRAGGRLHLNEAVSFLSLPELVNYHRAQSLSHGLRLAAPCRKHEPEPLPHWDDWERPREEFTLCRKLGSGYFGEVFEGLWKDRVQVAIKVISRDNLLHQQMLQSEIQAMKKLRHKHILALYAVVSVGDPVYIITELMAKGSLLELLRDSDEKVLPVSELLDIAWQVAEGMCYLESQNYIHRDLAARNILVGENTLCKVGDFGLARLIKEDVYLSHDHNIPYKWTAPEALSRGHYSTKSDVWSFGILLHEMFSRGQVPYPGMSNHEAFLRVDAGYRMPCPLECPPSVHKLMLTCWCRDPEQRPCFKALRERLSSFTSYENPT

CN1CCN(c2ccc(Nc3nc(N)c(C(=O)c4ccc5c(c4)OCCO5)s3)cc2)CC1
99%: inhibition [7] | inhibition [30]
6.1 µM: IC90 (HCT-116)
87%: inhibition [39]
100%: inhibition [6]
3.9 µM: IC50 (HCT-116)
66%: inhibition [23]
< 50%: inhibition [2] | inhibition [3] | inhibition [4] | inhibition [5] | inhibition [8] | inhibition [9] | inhibition [10] | inhibition [11] | inhibition [12] | inhibition [13] | inhibition [14] | inhibition [15] | inhibition [16] | inhibition [17] | inhibition [18] | inhibition [19] | inhibition [20] | inhibition [21] | inhibition [22] | inhibition [24] | inhibition [25] | inhibition [26] | inhibition [27] | inhibition [28] | inhibition [29] | inhibition [31] | inhibition [32] | inhibition [33] | inhibition [34] | inhibition [35] | inhibition [36] | inhibition [37] | inhibition [38] | inhibition [40] | inhibition [41] | inhibition [42]
84%: inhibition [1]
